According to ChEMBL document CHEMBL1137574, “Synthesis and structure-activity relationship for a novel class of potent and selective carbamate-based inhibitors of hormone selective lipase with acute in vivo antilipolytic effects” (J Med Chem, 2007):
Calls of active or inactive are those of the source. No cut-off for these calls is given here.

Tests used:
Homo sapiens [1] = organism: Homo sapiens; test: Inhibition of acetylcholine lipase
Homo sapiens [2] = organism: Homo sapiens; test: Inhibition of butyrylcholine lipase
[3] = target: T1, Pancreatic triacylglycerol lipase (Homo sapiens) (UniProt P16233); test: Inhibition of Pancreatic lipase
T1 sequence (whole entry): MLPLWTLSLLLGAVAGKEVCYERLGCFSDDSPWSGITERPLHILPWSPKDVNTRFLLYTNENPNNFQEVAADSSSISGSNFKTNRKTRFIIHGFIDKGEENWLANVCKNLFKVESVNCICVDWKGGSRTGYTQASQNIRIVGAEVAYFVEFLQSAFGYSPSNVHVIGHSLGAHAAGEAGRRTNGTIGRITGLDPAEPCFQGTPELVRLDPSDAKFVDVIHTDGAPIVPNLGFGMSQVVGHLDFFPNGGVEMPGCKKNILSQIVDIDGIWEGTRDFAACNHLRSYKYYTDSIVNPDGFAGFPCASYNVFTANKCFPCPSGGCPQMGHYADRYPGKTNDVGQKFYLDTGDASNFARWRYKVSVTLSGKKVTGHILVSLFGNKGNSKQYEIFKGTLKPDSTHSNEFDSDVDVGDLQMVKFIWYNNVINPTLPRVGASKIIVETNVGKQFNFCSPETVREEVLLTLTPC
Method in brief: (§1)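 Lipase inhibition (pancreatic, bovine lipoprotein, human hepatic) used a fluorochrome (NBD)-labelled triacylglyceride substrate. Inhibitor at six concentrations, 5-fold dilutions from a maximum of 100 µM, each point the mean of two measurements. IC50 from sigmoidal variable-slope nonlinear regression.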

Hormone-sensitive lipase = target: T2, Hormone-sensitive lipase (Homo sapiens, UniProt Q05469); test: Inhibition of recombinant human hormone-sensitive lipase
T2 sequence (Q05469 whole entry): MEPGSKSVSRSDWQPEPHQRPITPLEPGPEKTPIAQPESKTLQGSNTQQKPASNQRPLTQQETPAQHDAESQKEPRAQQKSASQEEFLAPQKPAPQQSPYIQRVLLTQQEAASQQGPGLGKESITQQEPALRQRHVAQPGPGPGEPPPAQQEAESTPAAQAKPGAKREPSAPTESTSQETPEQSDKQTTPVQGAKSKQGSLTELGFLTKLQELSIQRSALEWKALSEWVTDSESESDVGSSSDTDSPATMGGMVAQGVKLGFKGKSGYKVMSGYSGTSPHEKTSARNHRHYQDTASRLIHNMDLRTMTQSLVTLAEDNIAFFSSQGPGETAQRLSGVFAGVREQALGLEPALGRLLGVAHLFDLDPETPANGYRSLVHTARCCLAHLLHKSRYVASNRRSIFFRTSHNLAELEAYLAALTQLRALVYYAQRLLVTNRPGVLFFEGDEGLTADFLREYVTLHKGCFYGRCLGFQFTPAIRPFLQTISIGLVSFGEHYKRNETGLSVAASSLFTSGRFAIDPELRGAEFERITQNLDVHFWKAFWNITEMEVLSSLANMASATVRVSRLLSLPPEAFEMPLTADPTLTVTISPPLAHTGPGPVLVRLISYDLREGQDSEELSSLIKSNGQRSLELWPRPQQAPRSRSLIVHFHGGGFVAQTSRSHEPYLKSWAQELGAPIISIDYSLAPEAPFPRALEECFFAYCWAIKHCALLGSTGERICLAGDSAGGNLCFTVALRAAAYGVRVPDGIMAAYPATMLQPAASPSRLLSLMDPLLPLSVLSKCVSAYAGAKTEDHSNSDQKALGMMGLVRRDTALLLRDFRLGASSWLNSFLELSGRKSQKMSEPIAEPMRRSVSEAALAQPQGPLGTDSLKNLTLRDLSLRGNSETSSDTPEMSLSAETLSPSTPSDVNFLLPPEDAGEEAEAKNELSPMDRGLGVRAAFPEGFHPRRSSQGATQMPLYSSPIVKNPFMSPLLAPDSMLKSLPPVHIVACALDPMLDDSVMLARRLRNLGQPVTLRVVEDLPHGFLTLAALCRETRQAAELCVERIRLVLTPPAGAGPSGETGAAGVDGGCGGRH

Cholinesterase = Cholinesterase (Homo sapiens, UniProt P06276); test: Inhibition of butyrylcholine esterase
Chain of Cholinesterase (P06276 whole entry): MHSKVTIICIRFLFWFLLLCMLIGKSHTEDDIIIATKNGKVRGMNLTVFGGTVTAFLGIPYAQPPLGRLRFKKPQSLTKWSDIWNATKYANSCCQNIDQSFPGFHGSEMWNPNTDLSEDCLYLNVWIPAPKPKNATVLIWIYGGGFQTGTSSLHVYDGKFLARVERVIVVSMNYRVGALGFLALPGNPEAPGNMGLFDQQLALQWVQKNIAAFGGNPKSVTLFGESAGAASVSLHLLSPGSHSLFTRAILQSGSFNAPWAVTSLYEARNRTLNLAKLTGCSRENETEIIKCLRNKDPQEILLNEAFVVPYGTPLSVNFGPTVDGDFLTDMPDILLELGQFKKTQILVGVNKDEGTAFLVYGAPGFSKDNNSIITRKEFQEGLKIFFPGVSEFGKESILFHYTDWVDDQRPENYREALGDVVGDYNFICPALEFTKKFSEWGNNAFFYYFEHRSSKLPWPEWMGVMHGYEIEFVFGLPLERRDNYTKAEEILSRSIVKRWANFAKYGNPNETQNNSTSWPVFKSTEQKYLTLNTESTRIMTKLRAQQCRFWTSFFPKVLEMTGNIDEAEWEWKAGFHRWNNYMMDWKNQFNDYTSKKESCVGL

Rattus norvegicus = test: Reduction of glycerol in Sprague-Dawley rat at 10 mg/kg, po; assay type: ADME, organism-based; design: dose 10 mg/kg, route oral; scale not given: the % may be the effect or the level left; details: in vivo
Method in brief: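 Male Sprague-Dawley rats, 12 weeks old, fasted overnight; single 10 mg/kg p.o. dose (n = 4 per group; vehicle n = 8). Orbital plexus blood under isoflurane taken at baseline (0.5 h predose) and 1, 3 and 5 h postdose into EDTA tubes with 0.1% NaF. Plasma glycerol measured on an automated analyzer as the antilipolytic endpoint.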

[4] = Drug level in Sprague-Dawley rat at 10 mg/kg, po after 1 hr; assay type: ADME, organism-based; design: dose 10 mg/kg, route oral; details: in vivo, read-out: Drug uptake
Method in brief: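 Overnight-fasted male Sprague-Dawley rats received 10 mg/kg p.o. (n = 4). Plasma from orbital blood was collected into EDTA/NaF tubes, stored at -80 °C, and drug measured by turbulent-flow chromatography–MS/MS against plasma calibration curves (10-3000 ng/mL).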

[5] = target: T3, Hepatic triacylglycerol lipase (Homo sapiens) (UniProt P11150); test: Inhibition of hepatic lipase; method in brief: as §1
T3 sequence (whole entry): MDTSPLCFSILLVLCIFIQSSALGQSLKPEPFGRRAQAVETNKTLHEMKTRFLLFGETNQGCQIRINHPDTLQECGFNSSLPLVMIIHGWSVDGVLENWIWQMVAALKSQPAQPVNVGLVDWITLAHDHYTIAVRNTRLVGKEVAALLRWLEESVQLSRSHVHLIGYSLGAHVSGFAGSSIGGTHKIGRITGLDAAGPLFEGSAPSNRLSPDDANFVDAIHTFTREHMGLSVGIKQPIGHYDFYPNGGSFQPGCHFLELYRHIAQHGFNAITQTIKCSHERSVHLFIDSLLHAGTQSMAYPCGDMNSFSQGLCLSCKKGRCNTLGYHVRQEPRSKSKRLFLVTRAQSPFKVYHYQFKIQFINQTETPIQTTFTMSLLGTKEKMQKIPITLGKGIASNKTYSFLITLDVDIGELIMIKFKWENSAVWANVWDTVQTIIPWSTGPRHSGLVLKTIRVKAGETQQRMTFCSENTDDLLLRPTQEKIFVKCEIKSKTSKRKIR

[6] = target: T4, Lipoprotein lipase (Bos taurus) (UniProt P11151); test: Inhibition of bovin lipoprotein lipase; method in brief: as §1
T4 sequence (whole entry): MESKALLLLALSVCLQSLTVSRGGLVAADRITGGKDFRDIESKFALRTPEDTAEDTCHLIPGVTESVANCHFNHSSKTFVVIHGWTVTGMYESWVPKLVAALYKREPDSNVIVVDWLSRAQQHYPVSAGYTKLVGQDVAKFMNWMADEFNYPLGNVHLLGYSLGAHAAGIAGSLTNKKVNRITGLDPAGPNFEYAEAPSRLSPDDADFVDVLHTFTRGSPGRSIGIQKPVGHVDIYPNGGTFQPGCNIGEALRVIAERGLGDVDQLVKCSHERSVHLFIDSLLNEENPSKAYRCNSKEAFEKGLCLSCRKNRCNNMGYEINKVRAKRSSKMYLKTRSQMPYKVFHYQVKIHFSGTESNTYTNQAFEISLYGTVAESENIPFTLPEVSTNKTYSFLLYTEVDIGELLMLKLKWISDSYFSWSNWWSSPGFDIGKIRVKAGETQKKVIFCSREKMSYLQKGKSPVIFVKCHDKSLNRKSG

Row | SMILES | Activity (Homo sapiens [1]) | Activity (Homo sapiens [2]) | Activity [3] | IC50 (Hormone-sensitive lipase) | IC50 (Cholinesterase) | Activity (Rattus norvegicus) | concentration at 1 h [4] | Activity [5] | Activity [6]
1 | O=C(Oc1ccc(Oc2ccc(C(F)(F)F)cn2)cc1)N1CCC(CO)CC1 | inactive | inactive | inactive | 110 nM | > 50000 nM | 59% | 379 ng/mL | inactive | inactive
2 | O=C(Oc1ccc(Oc2ccc(C(F)(F)F)cn2)cc1)N1CCC(O)CC1 | inactive | inactive | inactive | 500 nM | > 50000 nM | 42% | 3200 ng/mL | inactive | inactive
